The EternaBench riboswitch data

Tested on: MS2 coat protein
Experiment: apparent Kd, MS2 coat protein; higher = weaker binding; RNA-MaP array; FMN 200 µM where present
Method in brief: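 The apparent Kd is reported as the median of filtered per-cluster binding-curve fits. To get these curves, designs transcribed by stalled E. coli RNA polymerase on Illumina sequencing-chip clusters were titrated with SNAP-549-labelled MS2 coat protein from 0.7 or 1.5 nM, doubling to 3 µM. Titrations were run without and then with constant ligand in 100 mM Tris-HCl pH 7.5, 80 mM KCl, 4 mM MgCl2, BSA, DTT, yeast tRNA and Tween-20, and green signal was normalised to red-channel RNA signal and control-cluster median Fmax.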

[1] = designed as: OFF switch for flavin mononucleotide, no ligand
[2] = ligand present: flavin mononucleotide, designed as: OFF switch for flavin mononucleotide
[3] = ligand present: flavin mononucleotide, designed as: ON switch for flavin mononucleotide
[4] = designed as: ON switch for flavin mononucleotide, no ligand

| Sequence | apparent Kd [1] | apparent Kd [2] | apparent Kd [3] | apparent Kd [4] |
| --- | --- | --- | --- | --- |
| CAUCUGGUGCAGAAGGGACAUAGGGUCCUUUGGUCGCUAAGUAUCCCACAUGAGGAUCACCCAUGUCAGGAUAUGUAUCUGGAU | 15.9 nM | 30.1 nM | – | – |
| AUCAGAUCGUCAGGAUAUACGUCACUGCGUCAGCAGUGUGGUAAGAUCACAUGAGGAUCACCCAUGUAGAAGGGACGAGCUGAU | 13.9 nM | 296 nM | – | – |
| AAUCUUUUUAUGGGAUUACAAUAUGAGGAUAUCAUUCAUUUAUACAUGAGGAUCACCCAUGUUACUGAGAAGGCAUAUAUAAUA | – | – | 11 nM | – |
| AAAAUCAAUAGAGGAUAUUCAUACACUACAUACGGAGAAGGCUAACAAUCAUGAGGACAUGAGGAUCACCCAUGUUGUGACCAU | – | – | 17.1 nM | 25.9 nM |
| GUCAGCUCGUGAGGAUAUACAACACUGGUUCGGCAGUGUAUUAAGAUCACAUGAGGAUCACCCAUGUAGAAGGCACGAGCUGAU | 13.6 nM | 280 nM | – | – |
| AGACUGCGUAGAAUUAGCAGCUGACAGGAUAUGACAUGAGGAUCACCCAUGUGAAAUAAGAAGGGUCAGAAGGGUCACGACACA | 11.7 nM | 9.98 nM | – | – |
| GCUAGUAUUGCAGGAUAUUGAGAAUAAUUUUGGCAAGAAGGGCAUUACAUGAGGAUCACCCAUGUUUUCCUUAGUCAUACUAGC | 6.39 nM | 5.85 nM | – | – |
| GACUCGGGUGCAGGAUAUCCGCCGGAUCGCAGUGGAGAAGGGCGCCAAGCGAACAUGAGGAUCACCCAUGUAUCGGAGUUGAAC | – | – | 10.4 nM | 56.9 nM |
| GUGUACAUAUCAGGAUAUCAUCGAGUGGAUUAACACAGUGAUUACAUGAGGAUCACCCAUGUGCUUGAGAAGGGAUUACAAUGU | 19.3 nM | 16.4 nM | – | – |
| AUUUUAAUAUAGGAUAUCGAAAUUAUUAUUUAACGAGAAGGAUGAACAUGAGGAUCACCCAUGUGGUAUCAUGG | 223 nM | 204 nM | – | – |
| GUGUCCUUAGGAUAUGUUGAGUUAUACAUGAGGAUCACCCAUGUUCCUCGGUAUUGGUCCAUAGAAGGAAGGUUGC | 346 nM | 337 nM | – | – |
| CGCAUACUAGGAUAUACAUGAGGAUCACCCAUGUCGCCGGGCCCACUCAUACUAAAACGUAGAAGGAGUUUGCC | 18.5 nM | 18.8 nM | – | – |
| UGUUGUAUUACAGGAUAUCUAUUAUUUUUAGUUAGAGAAGGGUAUUCACAUGAGGAUCACCCAUGUAUAUACGAGGAAGUUGUG | – | – | 44.3 nM | 43.5 nM |
| UUUAUGUCAGGAUAUGAUUAGAUCUACUUCGGUAGAUCUAAUCAGAAGGGACAUGAGGAUCACCCAUGUUUUUU | 43.8 nM | 223 nM | – | – |
| CGGACCCGAGGAUAUCGUAAACCCGACAUGAGGAUCACCCAUGUCAUCCUCACGGCGCCACGAGAAGGCGGUGUUA | 24.2 nM | 75.7 nM | – | – |
| GUGGUCAGACAUGAGGAUCACCCAUGUGGAAUAAAUAACACACAGGAUAUCCAAUAUAAAAUAUAGGAGAAGGGUGGAUUGGUG | – | – | 181 nM | 253 nM |
| UUCAUCAAUGAAGGAUAUCUAUAUCCAACAUGAGGAUCACCCAUGUUGAGGAUCACCUAUGUAAAGGAGAAGGUUAAUAUAACU | – | – | 6.32 nM | 6.83 nM |
| GGUUGGCGAGGAUAUACAUGAGGAUCACCCAUGUGGUCCUGUGGCUGAAAAAACCUUUGUAGAAGGCGCGGGUC | 197 nM | 262 nM | – | – |
| GGUUGACAAAGUCAACCAUUACGAACAUGAGGAUCACCCAUGUAGGAUAUGCUACUCAAAGAGUAGCAGAAGGACAUGUGUCUU | 30.1 nM | 147 nM | – | – |
| GCCAUCGUAUGAGGAUAUGGCACCGAAACGGUGCCAGAAGGCAUGUCAAUAGACAUGAGGAUCACCCAUGUAUUAUCGAUGGCA | – | – | 37.1 nM | 367 nM |
| CCUGUCGUAUGAGGAUAUGGUCAGCUUUGCUGACCAGAAGGCAUGUCAAUAGACAUGAGGAUCACCCAUGUAGUAAAGACAGGA | – | – | 40.1 nM | 381 nM |
| AUUAUAUAGACAGGAUAUUGAUUAUUAUUUUAACAUGAGGAUCACCCAUGUAGCCUUAUGUAUAACAAGAAGGGUCAUUUAUUA | 151 nM | 190 nM | – | – |
| GGGCAUAUUACAUGAGGAUCACCCAUGUCAGAAAGGGUAAUCAGAAGGUACUAUUAGAGAAAGAGUAAGGAUAUGAUUAUGCCC | – | – | 40.6 nM | 486 nM |
